This is a sample that favours compounds with a hit; in the whole collection about 6.8% have one here.
AI-2 QS modul: Vibrio harveyi AI-2 quorum sensing modulation; Vibrio harveyi JMH597 AI-2 luminescence/OD600 ratio, 9 h; hits give low values; strain lacks LuxN and CqsS sensors; 0 = neutral-control median; activity change, % at 7.5 µM; 300,000 compounds, 0.4% hits; in the data active = activity change below about -75%, passing the limit was not always enough;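 note: luminescence divided by OD600 gain over 9 h not by final OD600 alone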
HSF-1 act: increases HSF-1 driven luciferase reporter signal | NIH3T3-HGL HSF-1 luciferase reporter, MG132, 8 h; 100% = twice DMSO control signal | 300,000 compounds, 1.7% hits | activation, % at 9 µM | AID 504408;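 active = mean replicate activation of at least 50% with a set share of replicates each reaching 50%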;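 note: 0% = median of the neutral control wells and 100% = twice that signal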
core dimer inh: blocks dimerization of HCV core protein | TR-FRET GST/Flag-core106 dimerization, 1536-well | 300,000 compounds, 0.33% hits | inhibition, % at 5 µM;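 active = inhibition above the mean of all tested compounds plus 3 SD, set per screening campaign, cut at about 45% in these data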
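System – GST-tagged and Flag-tagged HCV core protein residues 1-106 · Repeats – one well for each compound · Technique – TR-FRET 671 and 617 nm emission · Doses – one concentration, 5 µM, in 0.5% DMSO · Times – 4 h, 22.5 °C incubation · Also added – Eu donor and XL665 acceptor anti-tag antibodies · Measure – percent inhibition of core106 dimerization signal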
ALR inh: inhibitors of human sulfhydryl oxidase ALR | AID 485317 | 290,000 compounds, 3.8% hits | P55789 | inhibition, % (no concentration beside the values) | purified ALR, DTT oxidation, H2O2 HRP-luminol luminescence;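 active = mean replicate inhibition above about 79%, with every replicate also reaching it, limit read from the data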
Target sequence (P55789 whole entry, looked up): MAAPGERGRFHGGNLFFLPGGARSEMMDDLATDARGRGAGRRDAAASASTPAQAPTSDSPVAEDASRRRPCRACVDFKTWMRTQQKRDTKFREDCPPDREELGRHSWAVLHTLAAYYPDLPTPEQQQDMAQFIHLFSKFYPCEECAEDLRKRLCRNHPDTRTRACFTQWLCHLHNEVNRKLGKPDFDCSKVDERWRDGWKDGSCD
PHOSPHO1 inh: inhibitors of human PHOSPHO1 phosphatase. Q8TCT1. recombinant PHOSPHO1, absorbance phosphatase assay. inhibition, % at 13.3 µM. 290,000 compounds, 1.1% hits. AID 1565; in the data active = inhibition above about 60%
Target sequence (Q8TCT1 whole entry, looked up): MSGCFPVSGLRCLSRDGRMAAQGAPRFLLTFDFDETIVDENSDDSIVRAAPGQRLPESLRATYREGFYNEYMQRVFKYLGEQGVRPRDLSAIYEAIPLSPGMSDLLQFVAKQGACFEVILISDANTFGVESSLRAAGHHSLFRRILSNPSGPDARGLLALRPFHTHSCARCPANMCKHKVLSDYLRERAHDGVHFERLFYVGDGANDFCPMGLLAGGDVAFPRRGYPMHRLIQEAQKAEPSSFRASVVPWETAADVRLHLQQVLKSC
HSF1 inh: HSF1 inhibition; NIH3T3-HGL HSE-luciferase, MG132-induced, luminescence 8 h; hits give low values; activity change, negative = inhibition, % at 7.5 µM (by protocol); 300,000 compounds, 0.77% hits; AID 2098;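 active = more than half of replicate wells show activity change below -50%, luminescence cut by over half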;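 note: luciferase reports HSF-1 transcriptional activity via heat shock element; 0% = median of DMSO wells and -100% = zero luminescence signal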
Numbers without * were called inactive; nt = not tested or not shown.

SMILES	AI-2 QS modul	HSF-1 act	core dimer inh	ALR inh	PHOSPHO1 inh	HSF1 inh
COc1ccc(Cl)cc1NC(=O)CN1C(=O)NC2(CCCC2)C1=O	15	4	9	-8	-123	0
CCOc1ccc(-c2cc(C(=O)N3CCN(C)CC3)c3ccccc3n2)cc1	9	11	0	5	-48	14
COc1ccc(NC(=O)[C@H](C)NC(=O)C2CCN(S(=O)(=O)c3ccc(C)cc3)CC2)cc1OC	nt	-1	-2	-9	7	-3
CCc1ccccc1N1CSC2=C(C#N)C(c3cc(OC)c(OC)cc3OC)CC(=O)N2C1 (stereo not given)	8	11	23	-47	6	3
CCc1nnc2n1N=C(c1ccc(OC)cc1)CS2	7	-7	-2	9	1	5
Cc1ccc(OCCCC(=O)N(C)CC(=O)Nc2ccccc2Cl)cc1	12	4	3	8	nt	2
CC(CNC(=O)c1ccccc1[N+](=O)[O-])NC(=O)c1ccccc1[N+](=O)[O-] (stereo not given)	19	-1	1	-10	nt	-5
N#CC1=C(SCc2ccccc2)NC(=O)CC1c1ccco1 (stereo not given)	0	35	-1	100*	21	5
Oc1ccc(/C=N/NC(=S)Nc2cccnc2)c(O)c1O	37	-6	nt	nt	-114	-1
Cc1cc2n(n1)C(c1sccc1C)Nc1ccccc1-2 (stereo not given)	17	nt	-2	91*	-25	nt
CCOc1cc(/C=N/N2C(=O)NC3(CCCCC3)C2=O)cc(Br)c1O	36	-6	-6	60	-24	-9
Cc1cc(Nc2cccc(Cl)c2)nc(-c2ccccc2O)n1	12	-77	5	-2	24	-70*
CCOC(=O)NNC(=O)C1CCC(C)CC1 (stereo not given)	9	-9	-5	1	35	-6
CCOC(=O)c1ccc(N2CSC3=C(C#N)C(c4ccc(OC)cc4OC)CC(=O)N3C2)cc1 (stereo not given)	3	-41	12	0	90*	-25
Cc1nc(-c2ccc(NS(=O)(=O)c3ccccc3)cc2)cs1	9	5	8	0	16	2
Cc1cc(C)nc(Sc2ccc([N+](=O)[O-])cc2[N+](=O)[O-])n1	13	66*	-12	-15	8	45
O=C(CSc1cccc[n+]1[O-])Nc1cccc(Oc2ccccc2)c1	1	5	-2	94*	44	15
COc1ccc(C(=O)N2CCCC(Nc3ccc(C)c(C)c3)C2)c(OC)n1 (stereo not given)	26	12	-2	83*	1	5
Cc1cccc(NC(=O)CC(=O)Nc2cccc(C)c2)c1	-9	-7	-20	-1	31	0
COc1ccc(/C=N/NC(=S)Nc2cccc(C(=O)O)c2)cc1	11	-30	2	31	8	-28
COC(C(=O)N/N=C(\C)CC(=O)Nc1ccc(Cl)cc1C)c1ccccc1 (stereo not given)	1	122*	-3	3	16	79
Cc1cc(C)cc(NC2=CC(=O)CC(c3ccco3)C2)c1 (stereo not given)	12	5	-1	-35	-6	-5
Cc1cc(=S)[nH]c2ccccc12	7	10	3	nt	100*	6
Brc1ccc(-c2cnco2)cc1	8	-3	-1	-4	20	1
Cc1ccc(S(=O)(=O)N2CCN(C(=O)CCC(=O)NCc3cccc(C(F)(F)F)c3)CC2)cc1	8	-3	-5	6	nt	9
SMILES	AI-2 QS modul	HSF-1 act	core dimer inh	ALR inh	PHOSPHO1 inh	HSF1 inh
CCN(CC)c1ccc(NC(=S)NC(=O)c2ccco2)cc1	29	180*	-8	nt	19	142
CCN(CC)c1ccc(NC(=O)COC(=O)CSc2ccc(Br)cc2C)cc1	37	-7	0	99*	12	1
Cc1nnc(NC(=O)CSc2nc3c(c(=O)n2C)SC(C)C3)s1 (stereo not given)	18	-10	-2	-11	-6	0
Cc1cc(C(=O)CSc2nnc(-c3cccs3)n2Cc2ccccc2)c(C)n1C	10	-20	17	-4	90*	-8
Cc1cc2nc3c(=O)[nH]c(=S)[nH]c3nc2cc1NC(=O)C(F)(F)F	-42	-6	-8	17	36	-2
C/C(=C1/SC(=S)N(CCC(=O)O)C1=O)c1ccc(O)cc1	31	5	-8	98*	10	-11
CCOC(=O)N1CCN(C(=O)c2cn(CC)c3ccc(S(=O)(=O)N4CC(C)CC(C)C4)cc3c2=O)CC1 (stereo not given)	-5	-4	3	0	-5	-14
CCn1nnc(-c2ccc(N)cc2)n1	32	-10	-10	nt	41	-5
Fc1ccc2[nH]c3c(Cl)ncnc3c2c1	19	33	12	95*	24	27
Cc1cc(C(=O)c2ccccc2)c(NC(=O)CN2CCOCC2)s1	0	-1	-13	0	9	-2
Nc1cccc(CCc2ccncc2)c1	-1	-6	10	90*	-3	2
Cc1ccccc1NC(=S)Nc1ccc2[nH]c(=O)[nH]c2c1	4	7	-3	88*	33	4
Nc1cc([N+](=O)[O-])ccc1Nc1ccccc1	13	10	-21	99*	47	-1
CCN(CC)c1ccc(/C=N/NC(=O)c2cccc(N3CCCC3=O)c2)cc1	17	7	-22	97*	45	-3
C[C@H](NC(=O)c1nc[nH]c1C(=O)NCCCCCN)C(=O)OCc1ccccc1	24	-13	0	-1	nt	-5
CCCCCN(C(=O)CCC(=O)OCC(=O)c1ccc(CCC)cc1)c1c(N)n(CCCC)c(=O)[nH]c1=O	18	9	7	-10	nt	3
O=C(CSc1nnc(C2CC2)n1-c1ccccc1)Nc1ccc(N2CCOCC2)cc1	55	-6	4	98*	24	-4
CCOC(=O)c1ccc(NC(=O)c2nc(S(=O)(=O)Cc3ccccc3)ncc2Cl)cc1	25	-33	6	-3	22	-23
CCOc1ccc(NC(=O)CN(c2ccc([N+](=O)[O-])cc2)S(=O)(=O)c2ccccc2)cc1	-7	-3	10	-29	4	-11

Screening results (PubChem BioAssay)
